Experimental data reported in ChEMBL document CHEMBL2146371, “Biologically active dibenzofurans from Pilidiostigma glabrum, an endemic Australian Myrtaceae” (J Nat Prod, 2012).
≈ marks a conversion by molar mass, not a printed value. Calls of active or inactive are those of the source. The calls are words filed in the database; no cut-off is given here.

What was measured:
Staphylococcus aureus [1] = assay: Antibacterial activity against Staphylococcus aureus ATCC 29213 after overnight incubation by broth microdilution method; assay type: functional
How it was run: (§1)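 Broth microdilution (CLSI M7A7, modified) in tryptone soya broth with 0.025 g/mL glucose, replacing Mueller-Hinton. Compounds were 2-fold serially diluted in TSB containing 2% DMSO. Inoculum came from a 0.5 McFarland suspension diluted 1:100, giving about 5 × 10^5 cfu in 100 μL. Plates were incubated overnight at 37 °C. MIC = lowest concentration with no growth visible to the unaided eye.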

Staphylococcus aureus [2] = assay: Antibacterial activity against Staphylococcus aureus ATCC 29213 incubated overnight followed by compound transfer to TSB medium measured after overnight incubation by cell counting; assay type: functional
Staphylococcus aureus [3] = assay: Antibacterial activity against Staphylococcus aureus ATCC 25923 after overnight incubation by broth microdilution method; assay type: functional; how it was run: as §1
Staphylococcus aureus [4] = assay: Antibacterial activity against Staphylococcus aureus ATCC 25923 incubated overnight followed by compound transfer to TSB medium measured after overnight incubation by cell counting; assay type: functional
[5] = test system: Staphylococcus epidermidis; assay: Antibacterial activity against Staphylococcus epidermidis ATCC 35984 after overnight incubation by broth microdilution method; assay type: functional; how it was run: as §1
[6] = test system: Staphylococcus epidermidis; assay: Antibacterial activity against Staphylococcus epidermidis ATCC 35984 incubated overnight followed by compound transfer to TSB medium measured after overnight incubation by cell counting; assay type: functional
Escherichia coli = assay: Antibacterial activity against Escherichia coli ATCC 25922 after overnight incubation by broth microdilution method; assay type: functional; how it was run: as §1
RAW264.7 [7] = assay: Antiinflammatory activity in mouse RAW264.7 cells assessed as inhibition of LPS-induced nitric oxide production incubated for 1 hr prior to LPS-challenge measured after 20 hrs by Griess method; assay type: functional, cell-based
How it was run: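 RAW264 cells (10^6 cells/mL, 120 μL/well) were pre-incubated for 20 h. Compounds in DMSO, diluted 20-fold in medium, were added for 1 h. LPS (10 μL of 10 μg/mL) was then added and incubation continued for 20 h. Nitrite was measured by Griess reagent (23 °C, 20 min, A550) against 0–100 μM standards. Triplicate; expressed as a percentage of solvent control.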

RAW264.7 [8] = assay: Antiinflammatory activity in mouse RAW264.7 cells assessed as inhibition of LPS-induced TNFalpha production incubated for 1 hr prior to LPS-challenge measured after 20 hrs by immunoassay; assay type: functional, cell-based
How it was run: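 TNF-α was measured by mouse ELISA kit in the same LPS-stimulated RAW264 supernatants as the nitrite assay. Compounds were added 1 h before LPS (10 μL of 10 μg/mL), followed by 20 h incubation.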

[9] = Antiinflammatory activity in Swiss albino mouse 3T3 cells assessed as inhibition of calcium ionophore A23187-induced PGE2 synthesis incubated for 3 hrs prior to calcium ionophore A23187-challenge measured after 15 mins by enzyme immunoassay; assay type: functional, cell-based; conditions: NIH3T3
How it was run: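 3T3 cells were seeded at 27 × 10^3/well in phenol-red-free DMEM with 5% FBS and 5% newborn calf serum, then left to attach overnight. Compounds in DMSO (0.5% final) were added for 3 h at 37 °C. A23187 (0.5 mM, 10 μL/well) was then added for 15 min. Supernatant was diluted 81-fold and PGE2 measured by EIA. Triplicate; percent inhibition relative to DMSO control.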

[10] = Cytotoxicity against mouse RAW264.7 cells after 24 hrs by ATPlite assay; assay type: cell-based; conditions: read-out: ED50
How it was run: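 RAW264 cells were plated at 30 000/well in DMEM with 10% FBS. Compounds were tested at six concentrations from DMSO stocks diluted 20-fold in medium, for 24 h at 37 °C, 5% CO2. Cellular ATP was read by ATPlite luminescence. Triplicate; ED50 with 95% CI from curve fitting.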

[11] = Cytotoxicity against Swiss albino mouse 3T3 cells; assay type: cell-based, NIH3T3; conditions: read-out: ED50 (the source's name)
RAW264.7 [12] = assay: Selectivity index, ratio of cytotoxic ED50 for mouse RAW264.7 cells to IC50 for LPS-induced nitric oxide synthesis in mouse RAW264.7 cells; assay type: functional
How it was run: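 Selectivity index = RAW264 cytotoxicity ED50 (24 h ATPlite) divided by IC50 for inhibition of LPS-induced nitrite production in RAW264 cells.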

[13] = Antioxidant activity against AAPH-induced fluorescein peroxidation assessed as trolox equivalent measured every min for 35 mins by fluorimetric analysis; assay type: functional
How it was run: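 ORAC: samples were diluted from 20 mg/mL DMSO stock into 75 mM phosphate buffer (pH 7.4), then 2-fold serially, with each tested at two concentrations. Reaction used fluorescein (10 μL, 5 μM) and AAPH (170 μL, 20 mM). Fluorescence was read every minute for 35 min at 37 °C. Values come from a Trolox standard curve (12.5–100 μM) of net AUC and are given as μmol TE/g. Quadruplicate.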

Pseudomonas aeruginosa = assay: Antibacterial activity against Pseudomonas aeruginosa ATCC 27853 after overnight incubation by broth microdilution method; assay type: functional; how it was run: as §1
NIH3T3 = assay: Selectivity index, ratio of cytotoxic ED50 for Swiss albino mouse 3T3 cells to IC50 for calcium ionophore A23187-induced PGE2 synthesis in Swiss albino mouse 3T3 cells; assay type: functional

SMILES | MIC (Staphylococcus aureus [1]) [µM] | MIC (Staphylococcus aureus [3]) [µM] | MIC [5] [µM] | MIC (Escherichia coli) | IC50 (RAW264.7 [7]) [µM] | IC50 [9] [µM] | MIC (Pseudomonas aeruginosa) | MBC (Staphylococcus aureus [2]) [µM] | MBC (Staphylococcus aureus [4]) [µM] | MBC [6] [µM] | inhibition (RAW264.7 [7]) | inhibition (RAW264.7 [8]) | CC50 at 24 h [10] [µM] | CC50 [11] [µM] | Selectivity Index (RAW264.7 [12]) | Activity [13] [µmol/g] | Selectivity Index (NIH3T3)
CC[C@H](C)C(=O)c1c(O)c(C)c(O)c2c1oc1c(C(=O)[C@@H](C)CC)c(O)c(C)c(O)c12 | 7.2 (≈ 3.09 µg/mL) | 3.7 (≈ 1.59 µg/mL) | 3.7 (≈ 1.59 µg/mL) | inactive | 5 | > 200 | – | 14.7 (≈ 6.3 µg/mL) | 3.7 (≈ 1.59 µg/mL) | 3.7 (≈ 1.59 µg/mL) | Dose-dependent effect | inactive | 6.8 | 24.1 | 1.36 | 3640 | –
Cc1c(O)c(C(=O)C(C)C)c2oc3c(C(=O)C(C)C)c(O)c(C)c(O)c3c2c1O | 26.5 (≈ 10.6 µg/mL) | 13.2 (≈ 5.29 µg/mL) | 13.2 (≈ 5.29 µg/mL) | inactive | 89 | > 200 | inactive | 26.5 (≈ 10.6 µg/mL) | 26.5 (≈ 10.6 µg/mL) | 13.2 (≈ 5.29 µg/mL) | – | inactive | 142 | 44 | 1.6 | 609 | –
Oc1cc(O)c2c(c1)O[C@H](c1ccc(O)c(O)c1)[C@H](O)C2 | – | – | – | – | – | – | – | – | – | – | – | – | – | – | – | 29200 | –
CC[C@H](C)C(=O)c1c(O)c(C)c2oc3c(C)c(O)c(C(=O)CC(C)C)c(O)c3c2c1O [RHODOMYRTOXIN C] | 7.2 (≈ 3.09 µg/mL) | 0.9 (≈ 0.386 µg/mL) | 1.9 (≈ 0.814 µg/mL) | inactive | 1.2 | 3.4 | – | 7.2 (≈ 3.09 µg/mL) | 0.9 (≈ 0.386 µg/mL) | 1.9 (≈ 0.814 µg/mL) | Dose-dependent effect | inactive | 1.4 | 7 | 1.17 | 1010 | 2.06
CC[C@H](C)C(=O)c1c(O)c(C)c(O)c2c1oc1c(C(=O)C(C)C)c(O)c(C)c(O)c12 | 12.1 (≈ 5.01 µg/mL) | 6 (≈ 2.49 µg/mL) | 6 (≈ 2.49 µg/mL) | inactive | 4.4 | > 200 | – | 24.1 (≈ 9.99 µg/mL) | 24.1 (≈ 9.99 µg/mL) | 6 (≈ 2.49 µg/mL) | Dose-dependent effect | inactive | 17.6 | 22.3 | 4 | 6280 | –

Now from value to compound, other results behind:

MIC (Staphylococcus aureus [1]) [µM] | MIC (Staphylococcus aureus [3]) [µM] | MIC [5] [µM] | MIC (Escherichia coli) | IC50 (RAW264.7 [7]) [µM] | IC50 [9] [µM] | MIC (Pseudomonas aeruginosa) | SMILES | MBC (Staphylococcus aureus [2]) [µM] | MBC (Staphylococcus aureus [4]) [µM] | MBC [6] [µM] | inhibition (RAW264.7 [7]) | inhibition (RAW264.7 [8]) | CC50 at 24 h [10] [µM] | CC50 [11] [µM] | Selectivity Index (RAW264.7 [12]) | Activity [13] [µmol/g] | Selectivity Index (NIH3T3)
2.7 (≈ 1.08 µg/mL) | 2.7 (≈ 1.08 µg/mL) | 2.7 (≈ 1.08 µg/mL) | inactive | 3.4 | 4.5 | inactive | Cc1c(O)c(C(=O)C(C)C)c(O)c2c1oc1c(C)c(O)c(C(=O)C(C)C)c(O)c12 | 11.4 (≈ 4.56 µg/mL) | 5.7 (≈ 2.28 µg/mL) | 22.7 (≈ 9.09 µg/mL) | Dose-dependent effect | inactive | 12 | 15.3 | 3.53 | 1450 | 3.4
3.9 (≈ 1.62 µg/mL) | 0.5 (≈ 0.207 µg/mL) | 1.9 (≈ 0.787 µg/mL) | inactive | 0.6 | 6 | – | CC[C@H](C)C(=O)c1c(O)c(C)c2oc3c(C)c(O)c(C(=O)C(C)C)c(O)c3c2c1O | 3.9 (≈ 1.62 µg/mL) | 1.9 (≈ 0.787 µg/mL) | 3.9 (≈ 1.62 µg/mL) | Dose-dependent effect | inactive | 6.5 | 9.4 | 10.83 | 2580 | 1.57
< 0.53 | < 0.53 | < 0.53 | < 0.53 µM | – | – | < 0.53 µM | C[C@H]1COc2c(N3CCN(C)CC3)c(F)cc3c(=O)c(C(=O)O)cn1c23 [LEVOFLOXACIN] | – | – | – | – | – | – | – | – | – | –
